Data from ChEMBL document CHEMBL1759927, “Design, synthesis and X-ray crystallographic study of NAmPRTase inhibitors as anti-cancer agents” (Eur J Med Chem, 2011).

Legend:
MCF7 [1] = assay: Antitumor activity against human MCF7 cells after 6 days by SRB assay; format: functional; set-up: concentration or dose not given beside the values
Procedure, shortened: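 MCF7 breast cancer cells were grown in RPMI 1640 with 10% FBS and antibiotic-antimycotic at 37 °C under 5% CO2. They were seeded at 50,000 cells/mL and exposed to inhibitor for six days. Cells were fixed with ice-cold TCA for 1 h, stained with SRB for 30 min at RT, washed with 1% acetic acid and solubilized in 10 mM Tris. A515 was read. […].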

HT-1080 = assay: Cytotoxicity against human HT1080 cells after 6 days by SRB assay; format: functional, cell-based; conditions: HT-1080, 144 h
Procedure, shortened: (§1)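 Cells were plated at 50,000 cells/mL in a humidified 5% CO2 atmosphere at 37 °C and incubated with inhibitors for six days. They were then fixed 1 h in cold TCA, stained 30 min at RT with SRB, washed with 1% acetic acid and solubilized in 10 mM Tris before reading at 515 nm. Means of four duplicate samples were expressed relative to solvent control, with IC50 from nonlinear regression.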

HCT-116 = assay: Cytotoxicity against human HCT116 cells after 6 days by SRB assay; format: functional, cell-based; conditions: HCT-116, 144 h; procedure, shortened: as §1
MCF7 [2] = assay: Antitumor activity against human MCF7 cells at 10 uM after 6 days by SRB assay; format: functional, cell-based; conditions: MCF7, 144 h
Procedure, shortened: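 MCF7 cells were cultured in RPMI 1640 with 10% FBS at 37 °C and 5% CO2, plated at 50,000 cells/mL, and given a fixed 10 µM compound for six days. Viability was read by SRB staining after TCA fixation, Tris solubilization and absorbance at 515 nm. […], as means of three experiments with standard deviations.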

[3] = target: Nicotinamide phosphoribosyltransferase (Homo sapiens, UniProt P43490); assay: Inhibition of human NAmPRTase by HPLC analysis
Sequence of Nicotinamide phosphoribosyltransferase (P43490 whole entry): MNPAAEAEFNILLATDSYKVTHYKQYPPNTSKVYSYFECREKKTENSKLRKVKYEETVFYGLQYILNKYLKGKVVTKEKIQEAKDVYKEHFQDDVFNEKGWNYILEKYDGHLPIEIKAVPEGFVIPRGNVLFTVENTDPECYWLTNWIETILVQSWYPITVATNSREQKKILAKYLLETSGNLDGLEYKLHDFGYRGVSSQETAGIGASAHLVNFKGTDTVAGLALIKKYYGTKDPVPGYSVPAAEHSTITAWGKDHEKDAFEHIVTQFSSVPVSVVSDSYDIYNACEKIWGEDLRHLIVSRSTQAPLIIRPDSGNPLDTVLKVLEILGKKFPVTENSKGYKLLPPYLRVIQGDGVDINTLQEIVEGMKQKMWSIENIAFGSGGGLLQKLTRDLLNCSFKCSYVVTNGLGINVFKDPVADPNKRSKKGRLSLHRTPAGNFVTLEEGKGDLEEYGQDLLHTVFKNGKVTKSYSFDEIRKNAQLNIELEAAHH

A549 = assay: Cytotoxicity against human A549 cells after 6 days by SRB assay; format: functional, cell-based; conditions: A549, 144 h; procedure, shortened: as §1
K562 = assay: Cytotoxicity against human K562 cells after 6 days by SRB assay; format: functional, cell-based; conditions: K562, 144 h; procedure, shortened: as §1
SNU-638 = assay: Cytotoxicity against human SNU638 cells after 6 days by SRB assay; format: functional, cell-based; conditions: SNU-638, 144 h; procedure, shortened: as §1

With O=C(/C=C/c1cncnc1)NCCCCC1CCN(C(=O)c2ccccc2)CC1 the “Cell survival (% of control)” value (MCF7 [1]) was 86.8%.

Nc1ncc(/C=C/C(=O)NCCCCC2CCN(C(=O)c3ccccc3)CC2)cn1 was tested, and the “Cell survival (% of control)” value (MCF7 [1]) was 103.4%.

In the case of O=C(/C=C/c1ccc[nH]1)NCCCCC1CCN(C(=O)c2ccccc2)CC1, the IC50 (HT-1080) is reported as 3.2 µM, the IC50 (HCT-116) is reported as 0.3 µM and the “Cell survival (% of control)” value (MCF7 [1]) is reported as 4.5%. For the same compound, the IC50 (MCF7 [2]) was 1.29 µM, the IC50 [3] was 20.3 µM and the IC50 (A549) was 4.86 µM. For the same compound, the IC50 (K562) was 1.4 µM and the IC50 (SNU-638) was 1.7 µM.

O=C(/C=C/c1cn[nH]c1)NCCCCC1CCN(C(=O)c2ccccc2)CC1 was tested, and the “Cell survival (% of control)” value (MCF7 [1]) was 101.7%.

With O=C(/C=C/c1c[nH]cn1)NCCCCC1CCN(C(=O)c2ccccc2)CC1 the “Cell survival (% of control)” value (MCF7 [1]) was 102.9%.

For O=C(/C=C/c1c[nH]c2ccccc12)NCCCCC1CCN(C(=O)c2ccccc2)CC1, the “Cell survival (% of control)” value (MCF7 [1]) was 103.3%.

In the case of O=C(/C=C/c1ccccc1[N+](=O)[O-])NCCCCC1CCN(C(=O)c2ccccc2)CC1, the “Cell survival (% of control)” value (MCF7 [1]) is reported as 102.7%.

With O=C(/C=C/c1cccc([N+](=O)[O-])c1)NCCCCC1CCN(C(=O)c2ccccc2)CC1 the “Cell survival (% of control)” value (MCF7 [1]) was 103.1%.

With O=C(/C=C/c1cccn1CCC(CO)CO)NCCCCC1CCN(C(=O)c2ccccc2)CC1 the “Cell survival (% of control)” value (MCF7 [1]) was 105%.

With O=C(/C=C/c1cnn(CCC(CO)CO)c1)NCCCCC1CCN(C(=O)c2ccccc2)CC1 the “Cell survival (% of control)” value (MCF7 [1]) was 106.6%.

With O=C(/C=C/c1cn(CCC(CO)CO)cn1)NCCCCC1CCN(C(=O)c2ccccc2)CC1 the “Cell survival (% of control)” value (MCF7 [1]) was 104.3%.

For O=C(/C=C/c1cn(CCC(CO)CO)c2ccccc12)NCCCCC1CCN(C(=O)c2ccccc2)CC1, the “Cell survival (% of control)” value (MCF7 [1]) was 104.9%.

Cn1cccc1/C=C/C(=O)NCCCCC1CCN(C(=O)c2ccccc2)CC1 was tested, and the “Cell survival (% of control)” value (MCF7 [1]) was 103.6%.

For Nc1ccccc1/C=C/C(=O)NCCCCC1CCN(C(=O)c2ccccc2)CC1, the “Cell survival (% of control)” value (MCF7 [1]) was 106.3%.

Nc1cccc(/C=C/C(=O)NCCCCC2CCN(C(=O)c3ccccc3)CC2)c1 was tested, and the “Cell survival (% of control)” value (MCF7 [1]) was 103.9%.

O=C(/C=C/c1cccnc1)NCCCCC1CCN(C(=O)c2ccccc2)CC1 [DAPORINAD] was tested, and the IC50 (HT-1080) was under 0.16 µM, the IC50 (HCT-116) was under 0.16 µM and the “Cell survival (% of control)” value (MCF7 [1]) was 5.6%. For the same compound, the IC50 (MCF7 [2]) was 0.68 µM, the IC50 (A549) was under 0.16 µM and the IC50 (K562) was over 20 µM. The IC50 (SNU-638) was under 0.16 µM.

Cc1c2ccncc2c(C)c2c1[nH]c1ccccc12 [ELLIPTECINE] was tested, and the IC50 (HT-1080) was 0.21 µM, the IC50 (HCT-116) was 0.41 µM and the IC50 (A549) was 0.47 µM. For the same compound, the IC50 (K562) was 0.38 µM and the IC50 (SNU-638) was 1.64 µM.
